Measurements from different studies.
Each line is one published result; the experiments were not run side by side.
Target: Muscarinic acetylcholine receptor M2 (CHRM2, Homo sapiens, UniProt P08172)
Concentration: 10 µM
One construct used (P08172 1-466): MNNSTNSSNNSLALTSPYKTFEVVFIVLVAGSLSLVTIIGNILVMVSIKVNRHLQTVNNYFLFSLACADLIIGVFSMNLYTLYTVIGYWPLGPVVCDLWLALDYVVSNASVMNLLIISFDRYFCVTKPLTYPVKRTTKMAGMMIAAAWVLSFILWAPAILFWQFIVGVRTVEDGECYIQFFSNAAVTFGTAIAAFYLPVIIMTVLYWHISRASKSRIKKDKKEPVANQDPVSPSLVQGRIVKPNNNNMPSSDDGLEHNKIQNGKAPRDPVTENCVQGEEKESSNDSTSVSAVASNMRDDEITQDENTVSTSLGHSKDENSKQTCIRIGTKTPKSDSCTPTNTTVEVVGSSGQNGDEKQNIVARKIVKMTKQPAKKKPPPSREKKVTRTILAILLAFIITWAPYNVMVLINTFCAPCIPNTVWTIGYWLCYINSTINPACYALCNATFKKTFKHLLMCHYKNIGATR

| Structure (SMILES) | assay | measurement | value |
| --- | --- | --- | --- |
| Cn1cncc1[C@@](O)(COc1ccc(C#N)cc1-c1ccc(OC(F)(F)F)cc1)c1ccc(C#N)cc1 | ligand displacement | inhibition | -11.9% |
| Clc1ccc2c(C3CCN(CCc4c[nH]c5ccccc45)CC3)c[nH]c2c1 | ligand displacement, radioligand | inhibition | 15% |
| CCN(CC)CCCC[C@H](NC(=O)[C@H](CC(C)C)NC(=O)[C@H](C)NC(=O)[C@H](Cc1ccccc1)NC(=O)c1ccc(C(C)(C)C)cc1)C(=O)N[C@@H](CO)C(=O)OC | ligand displacement, radioligand | inhibition | -6% |
| CN1CC[C@]2(C)c3cc(OC(=O)Nc4ccccc4)ccc3N(C)[C@H]12 | ligand displacement, radioligand | inhibition | 0% |
| COCc1c(-c2cc3cc(C)cc(OC)c3s2)c2c(N)ncnn2c1CN1CCNC(=O)C1 | ligand displacement, radioligand | inhibition | -1% |
| Cc1c(N2CCNCC2)nc2ccc(Br)cc2c1C(=O)NC[C@H](CCC(=O)O)c1ccccc1Cl | ligand displacement | inhibition | 13.8% |
| c1ccc(C(NCCNC(c2ccccc2)c2ccccc2)c2ccccc2)cc1 | cell-free assay | inhibition | 45% |
| CC(C)N1CCC[C@H]1CNC(=O)c1cn(C2CCCC2)c(=O)c2c1c1ccccc1n2C | ligand displacement, radioligand | inhibition | 1% |
| Nc1ncc(-c2nc(N3CCOCC3)nc(N3CCOCC3)n2)c(C(F)F)n1 | cell-free assay, radioligand | remaining signal | 117% |
| C[C@H](C(=O)N[C@H]1COc2ccccc2[C@@H]1S(C)(=O)=O)c1ccc(F)cc1 | cell-free assay | inhibition | 5% |
